Converted amounts (≈) assume the structure as drawn.
Assays:
Hs68 = experiment: Cytotoxic activity in Hs 68 cell line by inhibition of cell proliferation; format: functional; details: Homo sapiens
Human betaherpesvirus 5 = experiment: Antiviral activity determined against human cytomegalovirus (HCMV) in Hs 68 cell line by plaque reduction assay; format: functional, organism-based; details: Human betaherpesvirus 5, Hs68
[1] = (§1) Half life was evaluated at 50 mg/kg of compound dose, administered perorally in mice; format: ADME, organism-based; parameters: dose 50 mg/kg, route oral; details: mouse, in vivo, po
Outline: (§2)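 Mouse PK with plasma levels after oral dosing. Mean plasma data analysed non-compartmentally. Terminal slope (λz) obtained from the concentration-time curve, and t1/2 taken as 0.693/λz. Data are means of triplicates (SD<8%).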

Mus musculus [2] = experiment: The area under concentration-time curve(AUC) was determined at 50 mg/kg of compound dose, administered perorally in mice; format: ADME, organism-based; parameters: dose 50 mg/kg, route oral; details: in vivo, po
Outline: (§3)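 Mice dosed po or iv, and plasma sampled over time. Non-compartmental analysis of mean plasma concentrations gave Cmax, AUC and t1/2. AUC taken by linear trapezoidal method from zero to last sample, extrapolated to infinity with terminal slope λz. t1/2 = 0.693/λz. Mean of triplicates (SD<8%).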

Mus musculus [3] = experiment: The area under concentration-time curve(AUC) was determined at 5 mg/kg of compound dose, administered intravenously in mice; format: ADME, organism-based; parameters: dose 5 mg/kg, route intravenous; details: in vivo, iv; outline: as §3
[4] = Pharmacokinetic studies were carried out in vivo after administration of compound at 50 mg/kg perorally in mice; format: ADME, organism-based; parameters: dose 50 mg/kg, route oral; details: mouse, po; outline: as §3
[5] = Pharmacokinetic studies were carried out in vivo after administration of compound at 5 mg/kg intravenously in mice; format: ADME, organism-based; parameters: dose 5 mg/kg, route intravenous; details: mouse, iv; outline: as §3
[6] = Half life was evaluated at 5 mg/kg of compound dose, administered perorally in mice; format: ADME, organism-based; parameters: dose 5 mg/kg, route oral; details: mouse, in vivo, po; outline: as §2
Mus musculus [7] = experiment: as §1; format: ADME, organism-based; parameters: dose 50 mg/kg, route oral; details: in vivo, po; outline: as §2
Mus musculus [8] = experiment: The area under concentration-time curve(AUC) was determined at 5 mg/kg of compound dose, administered perorally in mice; format: ADME, organism-based; parameters: dose 5 mg/kg, route oral; details: in vivo, po; outline: as §3
[9] = Pharmacokinetic studies were carried out in vivo after administration of compound at 5 mg/kg perorally in mice; format: ADME, organism-based; parameters: dose 5 mg/kg, route oral; details: mouse, po; outline: as §3
[10] = Pharmacokinetic studies were carried out in vivo after administration of compound at 50 mg/kg intravenously in mice; format: ADME, organism-based; parameters: dose 50 mg/kg, route intravenous; details: mouse, iv; outline: as §3
Mus musculus [11] = experiment: Half life was evaluated at 5 mg/kg of compound dose, administered intravenously in mice; details: in vivo, iv
Mus musculus [12] = experiment: The area under concentration-time curve(AUC) was determined at 50 mg/kg of compound dose, administered intravenously in mice; format: ADME, organism-based; parameters: dose 50 mg/kg, route intravenous; details: in vivo, iv; outline: as §3
[13] = Percent oral bioavailability was determined after administration of compound at 5 mg/kg perorally in mice; format: ADME, organism-based; details: mouse, in vivo, read-out: BA
Outline: (§4)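 Mouse PK comparing oral and intravenous dosing. AUC estimated by linear trapezoid from time zero to last sample, extrapolated to infinity via terminal slope. Oral bioavailability calculated as AUCpo,0-∞/AUCiv,0-∞ at the corresponding dose. Mean of triplicate data (SD<8%).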

[14] = Percent oral bioavailability was determined after administration of compound at 50 mg/kg perorally in mice; format: ADME, organism-based; details: mouse, in vivo, read-out: BA; outline: as §4

Compound	CC50 (Hs68) [µg/mL]	IC50 (Human betaherpesvirus 5) [µg/mL]	further results
COc1ccccc1CNC(=O)c1ccc2c(Br)nccc2n1	~25 (≈ 67.2 µM)	> 25	
COc1ccccc1CNC(=O)c1ccc2c(C)nccc2n1	> 25	> 10	
COc1ccccc1CNC(=O)c1ccc2c(Cl)nccc2n1	~3.2 (≈ 9.76 µM)	> 10	
O=C(NCCc1cccs1)C1=Cc2ccncc2CC1	15 (≈ 52.7 µM)	0.17 (≈ 0.598 µM)	
O=C(NCCc1ccccc1)C1=Cc2ccncc2CC1	25 (≈ 89.8 µM)	0.71 (≈ 2.55 µM)	
CC(C)Oc1ccccc1CNC(=O)C1=Cc2ccncc2CC1	12.5 (≈ 38.8 µM)	0.68 (≈ 2.11 µM)	
COc1ccccc1CNC(=O)C1=Cc2ccncc2CC1	> 50	0.64 (≈ 2.17 µM)	half-life [1]: 42.3 min; AUC (Mus musculus [2]): 734 ug m-1 min-1; AUC (Mus musculus [3]): 57 ug m-1 min-1; Cmax [4]: 12500 ng/mL; Cmax [5]: 6940 ng/mL
O=C(NCCc1c[nH]c2ccccc12)C1=Cc2ccncc2CC1	5 (≈ 15.8 µM)	0.1 (≈ 0.315 µM)	half-life [6]: 15.2 min; T1/2 (Mus musculus [7]): 43.9 min; half-life [1]: 72.5 min; AUC (Mus musculus [8]): 21 ug m-1 min-1; Cmax [9]: 600 ng/mL; Cmax [10]: 57800 ng/mL; T1/2 (Mus musculus [11]): 14.2 min; AUC (Mus musculus [12]): 2914 ug m-1 min-1; AUC (Mus musculus [2]): 1762 ug m-1 min-1; AUC (Mus musculus [3]): 94 ug m-1 min-1; Cmax [4]: 15100 ng/mL; bioavailability [13]: 22.5%; Cmax [5]: 5560 ng/mL; bioavailability [14]: 60.4%
COc1ccc(OC)c(CCNC(=O)C2=Cc3ccncc3CC2)c1	> 50	0.23 (≈ 0.68 µM)	
COc1ccccc1CNC(=O)c1ccc2c(F)nccc2n1	~10 (≈ 32.1 µM)	~10 (≈ 32.1 µM)	
COc1ccccc1CNC(=O)c1ccc2c(N)nccc2n1	~12.5 (≈ 40.5 µM)	~10 (≈ 32.4 µM)	
COc1ccccc1CNC(=O)c1ccc2c(OC)nccc2n1	> 50	> 25	
COc1ccccc1CCNC(=O)C1=Cc2ccncc2CC1	> 25	10 (≈ 32.4 µM)	
COc1ccccc1CNC(=O)C1CCc2cnccc2C1 (centres undefined)	100 (≈ 337 µM)	25 (≈ 84.4 µM)	
COc1ccccc1CNC(=O)c1ccc2c[n+]([O-])ccc2n1	100 (≈ 323 µM)	> 25	

— ChEMBL document CHEMBL1133219, “Design and evaluation of dihydroisoquinolines as potent and orally bioavailable human cytomegalovirus inhibitors” (Bioorg Med Chem Lett, 2000)
